Source: PubChem BioAssay (several laboratories)
PP5 primary: PP5 (human) phosphatase inhibition. P53041. inhibition, % at 6.7 µM. purified PP5c, OMFP substrate fluorescence. 320,000 tested, 0.18% active;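 active means inhibition above the campaign's mean inhibition across all tested compounds plus 3 SD, cut at about 9.5% in these data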
T cruzi repl: T. cruzi replication inhibition | AID 1885 | inhibition, % (test concentration not listed) | T. cruzi beta-gal in NIH3T3, luminescence, 90 h | 300,000 tested, 1.4% active;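 active means mean inhibition across valid replicates above about 55%, limit read from the data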;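 further: signal also drops with host cell toxicity which is not excluded here; higher percent means less beta-gal luminescence so fewer parasites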
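System: mouse NIH/3T3 fibroblasts infected with β-gal-expressing T. cruzi Tulahuen C4 / Input: NIH/3T3 cells, 5,000 per well / Buffer or medium: Low-serum DMEM with 2% FBS / Probe or stimulus: 5000 reporter trypomastigotes per well / Schedule: ≥90 h infection period, 3 h prior cell attachment / Measured by: GalScreen luminescence, 60 min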
p-CIP stab down: compounds decreasing mouse p/CIP protein stability; AID 1984; decrease of EGFP signal, % at 10 µM; F442A p/CIP-EGFP cells, EGFP fluorescence, 16 h; 290,000 tested, 0.01% active; Q05BA5;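 active means EGFP signal decrease of at least 30% at 10 µM or well 3 SD below plate mean, unless failing retest; inactive means the rest, including hits failing retest or dose response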
Target sequence (Q05BA5 1-1403): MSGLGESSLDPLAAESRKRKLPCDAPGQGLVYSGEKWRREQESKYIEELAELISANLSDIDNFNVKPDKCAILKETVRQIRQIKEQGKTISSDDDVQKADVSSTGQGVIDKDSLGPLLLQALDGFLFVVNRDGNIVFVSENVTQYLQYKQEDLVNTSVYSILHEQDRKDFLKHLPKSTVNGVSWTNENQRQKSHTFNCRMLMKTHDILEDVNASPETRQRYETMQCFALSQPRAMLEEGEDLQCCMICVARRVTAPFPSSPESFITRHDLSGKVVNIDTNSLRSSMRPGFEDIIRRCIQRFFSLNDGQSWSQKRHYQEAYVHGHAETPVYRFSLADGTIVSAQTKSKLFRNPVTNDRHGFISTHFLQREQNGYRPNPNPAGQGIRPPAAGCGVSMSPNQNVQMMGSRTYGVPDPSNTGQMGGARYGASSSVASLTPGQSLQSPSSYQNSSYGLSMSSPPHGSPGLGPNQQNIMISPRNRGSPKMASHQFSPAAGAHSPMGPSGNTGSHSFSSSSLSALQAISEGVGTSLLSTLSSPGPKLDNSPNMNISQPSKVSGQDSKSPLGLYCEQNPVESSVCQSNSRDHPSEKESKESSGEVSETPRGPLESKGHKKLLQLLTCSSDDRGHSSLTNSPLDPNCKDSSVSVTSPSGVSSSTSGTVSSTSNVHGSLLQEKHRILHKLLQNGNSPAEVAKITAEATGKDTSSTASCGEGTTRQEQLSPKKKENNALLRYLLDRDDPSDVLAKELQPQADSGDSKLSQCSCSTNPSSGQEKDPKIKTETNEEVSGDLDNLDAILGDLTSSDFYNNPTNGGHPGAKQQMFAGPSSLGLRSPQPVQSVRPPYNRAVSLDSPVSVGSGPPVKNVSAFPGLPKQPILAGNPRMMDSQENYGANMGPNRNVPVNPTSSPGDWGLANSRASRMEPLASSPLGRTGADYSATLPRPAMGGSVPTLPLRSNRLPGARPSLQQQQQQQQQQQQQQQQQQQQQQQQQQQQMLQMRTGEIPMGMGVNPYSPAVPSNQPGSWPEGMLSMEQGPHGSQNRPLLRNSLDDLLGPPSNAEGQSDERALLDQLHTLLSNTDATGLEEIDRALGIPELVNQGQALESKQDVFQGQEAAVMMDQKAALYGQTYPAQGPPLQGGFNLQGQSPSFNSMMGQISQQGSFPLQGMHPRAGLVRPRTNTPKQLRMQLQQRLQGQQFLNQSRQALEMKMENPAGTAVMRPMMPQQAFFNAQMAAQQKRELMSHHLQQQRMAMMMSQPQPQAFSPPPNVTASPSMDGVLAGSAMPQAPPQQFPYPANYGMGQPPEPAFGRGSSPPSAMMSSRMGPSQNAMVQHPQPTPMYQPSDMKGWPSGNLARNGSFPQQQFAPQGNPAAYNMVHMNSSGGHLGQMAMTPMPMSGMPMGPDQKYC
Fh CTSL1 inh: cathepsin L1 inhibition, PFM18AAP counter-screen. recombinant F. hepatica cathepsin L1, Z-Leu-Arg-MCA fluorescence. inhibition, % at 5.96 µM. 300,000 tested, 0.49% active. AID 1906;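 active means inhibition above the mean of all tested compounds plus 3 SD, set per screening campaign, cut at about 17% in these data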
GASC-1 inh: blocks human GASC-1 demethylase activity. inhibition, % at 2.35 µM. Q9H3R0. GST-JMJD2C(1-420) H3K9me3 demethylation, DELFIA europium. 330,000 tested, 0.069% active;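 active means more than half of a compound's replicate wells show inhibition beyond 50%, single wells judged on their own value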;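 further: signal counts dimethyl H3K9 product captured on neutravidin plate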
H9c2 protect: modulators protecting cardiomyocytes from myocardial damage; H9c2 cardiomyocytes, H2O2 injury protection, ATPLite, 2 h; protection from H2O2 cell death, % at 20 µM; 360,000 tested, 0.63% active; AID 588492;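 active means compounds giving at least 50% protection of heart cells from peroxide-induced death in the single-dose screen, raw or plate-pattern-corrected value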
Hits are given with their value; 0 = inactive; - = no result given. Only some compounds are listed: those with a hit (about 2.4% of all), similar ones and a draw of the others.

SMILES | PP5 primary | T cruzi repl | p-CIP stab down | Fh CTSL1 inh | GASC-1 inh | H9c2 protect
O=C(Nc1ccc(S(=O)(=O)N2CCOCC2)cc1)c1cccs1 | 0 | 0 | 0 | 0 | 0 | 0
CCN(CC)c1ncnc2c1ncn2[C@H]1CN(C2CCCC2)C[C@@H](CO)O1 | - | - | - | - | - | 0
O=C(COc1coc(CN2CCN(c3ccccc3)CC2)cc1=O)NC1CCCCC1 | 0 | 0 | - | 0 | 0 | 0
Cc1oc(-c2ccccc2F)nc1CS(=O)CC(=O)NC1CCCCC1 (stereo not drawn) | 0 | 0 | 0 | 0 | 0 | 0
C=CCc1cccc(C=Nc2cc(Br)ccc2O)c1O | 0 | 0 | 0 | 0 | 0 | 0
CC(C)CCN(C(=O)CCCSc1nc2ccccc2[nH]1)c1c(N)n(Cc2ccccc2)c(=O)[nH]c1=O | 0 | 0 | - | 0 | 0 | 0
CCN(CC)S(=O)(=O)c1ccc2oc(C(=O)NC3CCCc4ccccc43)c(C)c2c1 (stereo not drawn) | 0 | 81 | 0 | 0 | 0 | 0
O=C(CSc1nc(Nc2ccccc2)nc(N2CCOCC2)n1)Nc1ccc([N+](=O)[O-])cc1 | 0 | 56.5 | 0 | 0 | 0 | 0
CCOc1ccc(S(=O)(=O)N(C)C)cc1-c1nc2c(C(C)(C)C)nn(C)c2c(=O)[nH]1 | 0 | 0 | 0 | 0 | 0 | 0
Cc1ccc(O)c(NC(=O)CSc2n[nH]c(-c3ccccc3)n2)c1 | 0 | 0 | 0 | 0 | 0 | 0
COc1ccc(C(=O)c2coc3c2C(=O)C(=O)c2ccccc2-3)cc1 | 0 | 0 | 0 | 0 | 0 | 0
COC(/C(=N/O)c1ccc(Cl)cc1)c1ccccc1 (stereo not drawn) | 0 | 0 | 0 | 0 | 0 | 0
O=C1N=C(N2CCOCC2)S/C1=C/c1ccc(-c2ccccc2Cl)o1 | 0 | 0 | 0 | 34 | 0 | 0
COc1cccc(/C=N/Nc2nn3cnnc3c3ccccc23)c1O | 0 | 0 | 0 | 0 | 0 | 50
COc1ccc(OCC(=O)O/N=C(\N)Cc2ccc(Cl)cc2)cc1 | 0 | 0 | 0 | 30 | 0 | 0
COc1ccc(S(=O)(=O)N2CCCCCC2)cc1N(C)S(=O)(=O)c1ccc(Cl)cc1 | 0 | 64.3 | 0 | 0 | 0 | 0
Cc1ccc(Nc2c(-c3ccccn3)nc3ccc(C)cn23)cc1 | 0 | 0 | 0 | 19 | 0 | 0
CCC(=O)OCCNc1cc(SCCC(=O)OC)c2nonc2c1[N+](=O)[O-] | 0 | 0 | 0 | 0 | 0 | 54.5
O=C(COC(=O)c1cc2ccccc2oc1=O)Nc1ccc(F)cc1F | 0 | 0 | 0 | 31 | 0 | 0
Cc1ccc(-n2cnn(-c3ccc([N+](=O)[O-])cc3[N+](=O)[O-])c2=O)cc1 | 0 | 57 | 0 | 0 | 0 | 0
O=C(NCCc1ccc(F)cc1)C1CCN(C(=O)Nc2ccccc2)CC1 | 0 | - | - | - | 0 | 0
COc1ccc(NC(=O)Cn2c(=O)sc3ccccc32)c(OC)c1 | 0 | 0 | 0 | 21 | 0 | 0
Oc1c(C(Nc2ccccn2)c2cccnc2)cc(Cl)c2cccnc12 (stereo not drawn) | 0 | 55 | 0 | 0 | 0 | 0
Cc1ccc(-c2csc(N(CCCN(C)C)C(=O)c3ccco3)n2)cc1 | 0 | 0 | 0 | 0 | 0 | 0
O=C(Oc1oc(-c2ccco2)nc1C=Nc1ccccc1)c1ccoc1 | 0 | 0 | 0 | 0 | 0 | 0
SMILES | PP5 primary | T cruzi repl | p-CIP stab down | Fh CTSL1 inh | GASC-1 inh | H9c2 protect
Nc1c(N2CCCC2)cc(Cl)c2nonc12 | 0 | 0 | 0 | 95 | 0 | 0
FC(F)(F)c1cccc(-c2cc(C3CCNCC3)[nH]n2)c1 | 0 | 55.8 | 0 | 0 | 0 | 0
COc1ccc(Cl)cc1NC(=O)CCS(=O)(=O)c1ccc(C)cc1 | 0 | 0 | 0 | 0 | 0 | 0
NC(=O)c1ccc(NC(=O)COc2cccc3c2CCNC3=O)cc1 | - | 0 | - | - | 0 | 78.7
O=C(CN1C(=O)c2ccccc2C1=O)OCC(=O)N1CCc2ccccc2C1 | 0 | 0 | 0 | 0 | 0 | 0
CCOc1ccc(CN2CCN(Cc3nc(C(C)C)cs3)CC2CCO)cc1 (stereo not drawn) | 0 | 58 | 0 | 0 | 0 | -
Cc1cc(OCCCn2ccnc2)ccc1C(C)C | 0 | 73.9 | 0 | 0 | 0 | 0
Brc1cc2c(cc1/C=N/Nc1nc(N3CCCCC3)nc(N3CCCCC3)n1)OCO2 | - | - | 0 | - | - | -
CC(C)N(CCNC(=O)c1nn(Cc2ccccc2)c(=O)c2ccccc12)C(C)C | 0 | 55 | 0 | 0 | 0 | 0
CN1C/C(=C/c2ccsc2)C(=O)/C(=C/c2ccsc2)C1 | 0 | 56.3 | 0 | 0 | 0 | 0
COc1cc(/C=C(\C#N)C(=O)Nc2ccccc2)ccc1OCCN1CCOCC1 | 0 | 0 | 0 | 0 | 0 | 54
COC(=O)CCC(=O)OC1(C)C(=O)C=C2C=C(C3CC3)N(CCc3c[nH]c4ccccc34)C=C2C1=O (stereo not drawn) | 0 | 0 | 0 | 0 | 0 | 0
O=C(CSc1n[nH]c(-c2ccccc2)n1)c1ccc(O)c(O)c1 | 0 | 0 | 0 | 0 | 0 | 80
CCN(C(=O)c1cccs1)c1nc(-c2ccc(OC)cc2)cs1 | 0 | 0 | 0 | 0 | 0 | 0
O=C(CCNS(=O)(=O)c1ccccc1)N1CCC(Cc2ccccc2)CC1 | 0 | 0 | 0 | 0 | 0 | 0
COCCCN(Cc1ccco1)C(=O)Cn1ncc2c([nH]c3ccccc32)c1=O | 0 | 0 | 0 | 0 | 0 | 60
CSc1nc(NCc2ccccc2)c2c3c(sc2n1)CN(C)CC3 | 0 | 55 | 0 | 0 | 0 | 0
O=C(c1ccc2nc[nH]c2c1)N1CCN(c2ncc(C(F)(F)F)cc2Cl)CC1 | 0 | 0 | 0 | 0 | 0 | 0
COCCN(Cc1nc2ccccc2c(=O)[nH]1)C(=O)COc1ccccc1-c1ccccc1 | - | - | - | - | - | 0
CC1CCc2sc(C(=O)NC3CCN(Cc4ccccc4)CC3)cc2C1 (stereo not drawn) | 0 | - | - | - | 0 | 0
COc1cc(NC(=O)C2C3CCC(O3)C2C(=O)O)cc(OC)c1 (stereo not drawn) | 80.4 | 0 | 0 | 0 | 0 | 0
Cc1ccccc1-n1c(=O)/c(=C\c2ccco2)s/c1=C(/C#N)C(=O)Nc1ccccc1 | 0 | 0 | 0 | 0 | 0 | 71
CCOc1ccccc1CNC(=O)Cn1c(=O)oc2ccccc21 | 0 | 0 | 0 | 20 | 0 | 0
COC(=O)Cn1c(=NC(=O)c2nc3ccccc3s2)sc2cc(S(N)(=O)=O)ccc21 | 0 | 0 | 0 | 0 | 0 | 0
CC(=O)Nc1ccc(NC(=S)NC(=O)C2CC2)cc1 | 0 | 0 | 0 | 30 | 0 | 0
O=c1[nH]nc(-c2ccc(NCCCO)c([N+](=O)[O-])c2)c2ccccc12 | 0 | 0 | 0 | 0 | 0 | 58
CCC1(CC)NC(=O)N(CC(=O)NC(=O)NCc2ccccc2)C1=O | 0 | 0 | 0 | 0 | 0 | 0
CC(C)CCN(C(=O)C1=COCCO1)c1c(N)n(Cc2ccccc2)c(=O)[nH]c1=O | 0 | 0 | - | 0 | 75 | 0
